pEC50, pIC50: −log10 of the molar value. Some results are limits rather than exact numbers.

One series deals with Phosphodiesterase 4 (Homo sapiens, UniProt P27815+Q08499+Q07343+Q08493). Nature of the series: Inhibition of PDE4 (unknown origin). In kind it is protein assay.
Series [1] in a line: Half life in mouse at 1 mg/kg, iv. In kind it is ADME, organism-based. Conditions: in vivo.
The target of another series is Cytochrome P450 3A4 (Homo sapiens, UniProt P08684). Put plainly: Inhibition of CYP3A4 in pooled human liver microsomes using midazolam as substrate in presence of NADPH incubated for 10 mins by LC-MS/MS analysis. (Liver microsomes are vesicles of endoplasmic reticulum, rich in cytochrome P450 enzymes.)
Series [2] in a line: Toxicity in female dog during 4-week repeated once daily oral-dose toxicity study. The settings on record: in vivo, time 4 weeks. Set-up: species or system Canis lupus familiaris. The gist of the method:
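Dogs of both sexes were dosed orally once daily for 4 weeks at 25, 100 and 400 mg/kg. Toxicity was assessed and the NOAEL determined.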

Series [3] in a line: Reduction in HbA1c level in C57BL/6-Lep^ob (ob/ob) mouse at 20 mg/kg, po dosed once daily for 25 days and co-treated with 300 mg/kg. po QD for 25 days metformin relative to control. Also noted: scale not given: the % may be the effect or the level left. The settings on record: time 25 day.
Series [4] can be described thus: Tmax in mouse at 5 mg/kg, po. In kind it is ADME, organism-based. The settings on record: in vivo. The gist of the method:
(§1)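 Single-dose PK study. The iv dose was given in 10% hydroxypropyl-β-cyclodextrin and the oral dose in 0.5% methylcellulose/1% Tween80. Mouse and rat received 1 mg/kg iv and 5 mg/kg po. Dog received 0.5 mg/kg iv and 4 mg/kg po. CL, Vss, t1/2, AUC, Cmax, tmax and F were derived.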

For the next series, the target named is T1, Cytochrome P450 1A2 (Homo sapiens, UniProt P05177).
T1 sequence (P05177 whole entry): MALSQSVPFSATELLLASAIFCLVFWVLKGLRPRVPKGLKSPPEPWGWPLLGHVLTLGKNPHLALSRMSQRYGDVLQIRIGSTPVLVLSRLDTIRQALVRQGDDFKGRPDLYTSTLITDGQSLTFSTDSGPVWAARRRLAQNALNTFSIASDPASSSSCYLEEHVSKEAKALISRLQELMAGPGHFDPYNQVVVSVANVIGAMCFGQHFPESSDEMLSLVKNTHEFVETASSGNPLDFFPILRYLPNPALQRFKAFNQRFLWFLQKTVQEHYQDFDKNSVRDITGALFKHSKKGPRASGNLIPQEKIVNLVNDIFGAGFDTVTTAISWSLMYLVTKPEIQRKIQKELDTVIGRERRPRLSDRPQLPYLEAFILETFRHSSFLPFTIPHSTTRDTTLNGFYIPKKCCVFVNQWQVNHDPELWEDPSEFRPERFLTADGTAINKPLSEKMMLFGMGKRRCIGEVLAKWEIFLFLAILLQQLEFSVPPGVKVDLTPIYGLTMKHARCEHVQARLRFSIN
Put plainly: Inhibition of CYP1A2 in pooled human liver microsomes using phenacetin as substrate in presence of NADPH incubated for 10 mins by LC-MS/MS analysis.

A short description of series [5]: In-vivo inhibition of 11beta-HSD1 activity in C57BL/6 mouse liver assessed as reduction in cortisone to-cortisol conversion at 30 mg/kg, po measured after 2 hrs by ELISA. In kind it is functional. Conditions: C57BL/6, Liver. The essentials:
(§2)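 Male C57BL/6 mice dosed orally once at 3, 10 or 30 mg/kg in sterile water containing 0.5% methylcellulose and 1% Tween80, then sacrificed at 2 or 6 h. Liver and epididymal fat pads incubated ex vivo in culture medium containing cortisone. Cortisol formed was measured by ELISA and reported as % inhibition versus vehicle.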
(An ELISA detects its analyte on a solid surface through an enzyme-linked reagent.)

A short description of series [6]: Volume of distribution at steady state in mouse at 1 mg/kg, iv. In kind it is ADME, organism-based. Conditions: in vivo, read-out: Vdss. The gist of the method:
as §1

Series [7] can be described thus: Volume of distribution at steady state in rat at 1 mg/kg, iv. In kind it is ADME, organism-based. Conditions: in vivo, read-out: Vdss. The essentials: as §1
Series [8] in a line: In-vivo inhibition of 11beta-HSD1 activity in C57BL/6 mouse liver assessed as reduction in cortisone to-cortisol conversion at 30 mg/kg, po measured after 6 hrs by ELISA. It counts as functional. Conditions: C57BL/6, Liver. The gist of the method: as §2
Another series addresses Cytochrome P450 2C19 (Homo sapiens, UniProt P33261). Nature of the series: Inhibition of CYP2C19 in pooled human liver microsomes using mephenytoin as substrate in presence of NADPH incubated for 10 mins by LC-MS/MS analysis.
A short description of series [9]: Ratio of drug level in brain to plasma of mouse at 10 mg/kg, po measured after 2 hrs post dose. In kind it is ADME, organism-based. Conditions: read-out: BPR. The essentials: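 C57BL/6 mice received a single oral dose of 10 mg/kg in 0.5% methylcellulose/1% Tween80. Animals were sacrificed 2 h post-dose. Compound was measured in brain, liver, adipose and plasma (nmol/g), and tissue/plasma ratios were calculated.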

Series [10] deals with 11-beta-hydroxysteroid dehydrogenase 1 (Homo sapiens, UniProt P28845). Nature of the series: Inhibition of human 11beta-HSD1 expressed in HEK293 cells using cortisone by ELISA.
Series [11] can be described thus: AUC in mouse at 1 mg/kg, iv. Conditions: in vivo. It counts as ADME, organism-based. Also noted: dose 1 mg/kg.
Series [12] in a line: Metabolic stability in mouse liver microsomes assessed as compound remaining after 30 mins. It counts as ADME, Microsome. Conditions: read-out: Stabilty.
For another series, the target named is T2, Glucocorticoid receptor (Homo sapiens, UniProt P04150).
T2 sequence (P04150 whole entry): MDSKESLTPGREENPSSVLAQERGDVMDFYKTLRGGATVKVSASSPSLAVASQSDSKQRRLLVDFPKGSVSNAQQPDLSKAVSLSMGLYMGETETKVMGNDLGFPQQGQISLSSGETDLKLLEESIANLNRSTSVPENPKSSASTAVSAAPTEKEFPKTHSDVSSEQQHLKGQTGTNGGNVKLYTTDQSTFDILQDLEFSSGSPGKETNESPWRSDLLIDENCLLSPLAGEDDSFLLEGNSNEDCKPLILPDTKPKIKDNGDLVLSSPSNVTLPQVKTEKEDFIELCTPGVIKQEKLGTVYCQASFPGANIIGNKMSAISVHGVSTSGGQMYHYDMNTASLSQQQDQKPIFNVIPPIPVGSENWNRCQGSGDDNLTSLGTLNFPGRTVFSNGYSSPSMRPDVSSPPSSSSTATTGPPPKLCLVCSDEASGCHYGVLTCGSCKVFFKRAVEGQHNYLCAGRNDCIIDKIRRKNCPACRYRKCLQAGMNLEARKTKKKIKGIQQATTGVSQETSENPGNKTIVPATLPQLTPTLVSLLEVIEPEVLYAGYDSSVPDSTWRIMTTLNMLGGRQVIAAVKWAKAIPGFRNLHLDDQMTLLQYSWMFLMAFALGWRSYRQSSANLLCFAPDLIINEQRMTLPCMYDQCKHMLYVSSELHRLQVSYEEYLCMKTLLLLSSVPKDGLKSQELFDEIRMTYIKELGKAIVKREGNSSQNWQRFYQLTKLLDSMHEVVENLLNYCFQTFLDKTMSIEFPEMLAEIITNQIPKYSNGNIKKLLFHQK
Nature of the series: Agonist activity at glucocorticoid receptor (unknown origin).

Series [13] can be described thus: Drug level in mouse brain at 10 mg/kg, po measured after 2 hrs post dose. In kind it is ADME, organism-based. The settings on record: in vivo. The essentials:
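C57BL/6 mice given a single oral 10 mg/kg dose in 0.5% methylcellulose plus 1% Tween80. Sacrifice at 2 h post-dose, with collection of brain, liver, adipose and plasma. Compound concentration expressed as nmol/g, along with tissue/plasma ratio.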

Chain of 11-beta-hydroxysteroid dehydrogenase 1 (P28845 whole entry): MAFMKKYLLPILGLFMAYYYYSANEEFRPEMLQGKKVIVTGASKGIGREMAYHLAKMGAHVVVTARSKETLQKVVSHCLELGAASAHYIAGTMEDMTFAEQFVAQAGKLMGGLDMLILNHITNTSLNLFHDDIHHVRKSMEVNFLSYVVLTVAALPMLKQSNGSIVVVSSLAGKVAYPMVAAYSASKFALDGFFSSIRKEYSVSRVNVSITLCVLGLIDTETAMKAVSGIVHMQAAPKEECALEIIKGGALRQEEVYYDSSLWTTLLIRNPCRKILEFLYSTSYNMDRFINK
Chain of Cytochrome P450 2C19 (P33261 whole entry): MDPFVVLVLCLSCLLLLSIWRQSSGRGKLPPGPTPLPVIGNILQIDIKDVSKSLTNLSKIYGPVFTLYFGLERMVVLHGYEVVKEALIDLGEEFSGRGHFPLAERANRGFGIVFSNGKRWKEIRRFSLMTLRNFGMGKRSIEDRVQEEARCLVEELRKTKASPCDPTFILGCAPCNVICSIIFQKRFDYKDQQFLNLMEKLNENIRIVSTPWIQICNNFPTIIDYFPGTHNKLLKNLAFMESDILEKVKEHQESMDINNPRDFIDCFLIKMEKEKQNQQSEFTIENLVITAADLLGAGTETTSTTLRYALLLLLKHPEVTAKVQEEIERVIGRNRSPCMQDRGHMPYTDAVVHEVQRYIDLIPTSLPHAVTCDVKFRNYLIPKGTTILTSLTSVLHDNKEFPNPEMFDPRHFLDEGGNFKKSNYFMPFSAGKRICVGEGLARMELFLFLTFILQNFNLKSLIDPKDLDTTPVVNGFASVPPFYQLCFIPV
Chain of Cytochrome P450 3A4 (P08684 whole entry): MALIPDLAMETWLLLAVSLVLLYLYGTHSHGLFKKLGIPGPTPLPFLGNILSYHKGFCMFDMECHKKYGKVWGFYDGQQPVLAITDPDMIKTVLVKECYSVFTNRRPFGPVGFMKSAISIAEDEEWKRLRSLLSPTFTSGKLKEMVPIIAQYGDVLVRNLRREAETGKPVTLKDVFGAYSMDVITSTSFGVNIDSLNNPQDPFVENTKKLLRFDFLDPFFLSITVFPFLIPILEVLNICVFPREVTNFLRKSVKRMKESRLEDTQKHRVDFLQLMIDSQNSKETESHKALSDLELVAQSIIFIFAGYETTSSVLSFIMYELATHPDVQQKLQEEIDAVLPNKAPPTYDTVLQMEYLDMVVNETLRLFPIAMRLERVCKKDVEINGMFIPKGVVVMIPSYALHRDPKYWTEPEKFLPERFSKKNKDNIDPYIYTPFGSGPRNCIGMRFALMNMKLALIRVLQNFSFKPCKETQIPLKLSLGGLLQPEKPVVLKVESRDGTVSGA

As usually defined, the IC50 is the concentration at which inhibition is half-maximal. What is called half-life is how long it takes for the measured level to halve. One may read the pIC50 as the IC50 on a negative log10 scale, so that one unit is a factor of ten. For orientation: NOAEL means the highest dose or exposure tested at which no adverse effect was seen. Usually Tmax stands for the time from dosing to the highest level. Broadly, the inhibition in vivo is the relative decrease from the control value, in per cent. For orientation: AUC means the area under the concentration-time curve, a measure of exposure. For orientation: pEC50 means −log10 of the EC50, conventionally taken in molar units. Consider `C[C@@H]1CN(c2ccc(S(C)(=O)=O)cc2F)CCN1c1nccc(C(=O)NC2C3CC4CC2CC(O)(C4)C3)n1` (stereo partly drawn), for which the IC50 against Phosphodiesterase 4 worked out at 5.2 µM. The compound also showed a half-life in series [1] of 1.7 h. In addition, the pIC50 on Cytochrome P450 3A4 was less than 5.00; on Cytochrome P450 1A2, less than 5.00; at Cytochrome P450 2C19 it was less than 5.00; in series [10], 8.36. This compound also returned an NOAEL at 672 h in series [2] of 400 mg/kg. The Activity in series [3] is 1.67%. Besides, the Tmax in series [4] stood at 1 h. Moreover, the inhibition in vivo at 30 mg/kg in [5] was 91%; in series [8], 92%. For the same compound, the figures for the Vd in [6] and in series [7] were 1.1 L/kg and 2.1 L/kg, respectively. Moreover, the Kp at 2 h in series [9] came out at 0.04. For the same compound, the AUC in series [11] worked out at 2350 ng·h/mL. Further, in series [12], the remaining at 0.5 h came to 98%. The same compound showed a pEC50 on Glucocorticoid receptor of less than 5.30. The same compound yielded a Drug uptake in series [13] of 0.41 nmol/g.
